# Experimental data published in ChEMBL document CHEMBL1212762, “In vivo activity of ceftobiprole in murine skin infections due to Staphylococcus aureus and Pseudomonas aeruginosa” (Antimicrob Agents Chemother, 2010).
# Columns and labels:
# [1] = Tmax in immunocompetent SKH1 mouse plasma at 50 mg/kg, sc; format: ADME, organism-based; parameters: dose 50 mg/kg, route subcutaneous
# Method in brief: (§1)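 Female SKH1 hairless mice, immunocompetent or cyclophosphamide-neutropenic, infected s.c. with MRSA OC 8525 or P. aeruginosa OC 4354 on the Cytodex beads (left flank), sterile beads on the right. Single dose 24 h later: s.c. at the nape, or linezolid 50 mg/kg oral. Plasma and skin (DMSO homogenate) sampled over time, HPLC with diode array.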
# Staphylococcus aureus [2] = test: Antimicrobial activity against methicillin-resistant Staphylococcus aureus OC 8525 infected in SKH1 mouse assessed as log change in bacterial colony forming unit per gram of skin tissue at 25 mg/kg/day, sc (reference value: 0.8 deltalog CFU); format: functional; settings: route subcutaneous
# Plasma [3] = test: fAUC (0-infinity) in immunocompetent SKH1 mouse plasma at 50 mg/kg, sc; format: ADME, organism-based; parameters: dose 50 mg/kg, route subcutaneous; settings: in vivo; method in brief: as §1
# [4] = fT>MIC in Staphylococcus aureus OC 8525 infected sc dosed SKH1 mouse at 50 mg/kg, sc administered twice at 1 and 3 hrs after infection; format: functional; settings: route subcutaneous
# Staphylococcus aureus [5] = test: Antimicrobial activity against methicillin-resistant Staphylococcus aureus OC 8525 assessed as inhibition of growth by broth microdilution method; format: functional
# Staphylococcus aureus [6] = test: Antimicrobial activity against methicillin-resistant Staphylococcus aureus OC 8525 infected in SKH1 mouse assessed as log change in bacterial colony forming unit per gram of skin tissue at 6.2 mg/kg/day, sc (reference value: 0.8 deltalog CFU); format: functional; settings: route subcutaneous
# Method in brief: (§2)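 Female hairless immunocompetent SKH1 mice were anaesthetised and injected s.c. with 0.2 ml Cytodex bead inoculum (0.1% vol/vol beads in BHI; 6.7–7.0 log10 CFU/mouse): MSSA OC 4172 in the left flank, MRSA OC 8525 in the right. Drug was given at 1, 3, 25 and 27 h post-infection. At 48 h, flank lesions were excised, weighed and homogenised in saline, then plated on TSA (18 h, 37°C). The value is Δlog CFU/g versus the inoculum, from 5 mice/dose, run twice and pooled.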
# Staphylococcus aureus [7] = test: Antimicrobial activity against methicillin-susceptible Staphylococcus aureus Smith OC 4172 infected in SKH1 mouse assessed as log change in bacterial colony forming unit per gram of skin tissue at 25 mg/kg/day, sc (reference value: 1.6 deltalog CFU); format: functional; settings: route subcutaneous; method in brief: as §2
# Staphylococcus aureus [8] = test: Antimicrobial activity against methicillin-resistant Staphylococcus aureus OC 8525 infected in SKH1 mouse assessed as log change in bacterial colony forming unit per gram of skin tissue at 100 mg/kg/day, sc (reference value: 0.8 deltalog CFU); format: functional; settings: route subcutaneous; method in brief: as §2
# [9] = fT>MIC in Pseudomonas aeruginosa OC 4351 infected sc dosed SKH1 mouse at 50 mg/kg, sc administered twice at 1 and 3 hrs after infection; format: functional; settings: route subcutaneous
# Staphylococcus aureus [10] = test: Antimicrobial activity against methicillin-resistant Staphylococcus aureus OC 8525 infected in SKH1 mouse assessed as log change in bacterial colony forming unit per gram of skin tissue at 1.6 mg/kg/day, sc (reference value: 0.8 deltalog CFU); format: functional; settings: route subcutaneous; method in brief: as §2
# [11] = fT>MIC in Staphylococcus aureus OC 8525 infected sc dosed SKH1 mouse administered in 24 hrs dosing interval; format: functional
# Method in brief: (§3)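 Plasma levels came from female hairless SKH1 mice given single s.c. doses at the nape 24 h after flank s.c. infection with Cytodex beads. S. aureus work used immunocompetent mice. P. aeruginosa work used mice made neutropenic with cyclophosphamide i.p., 150 mg/kg at day −5 and 100 mg/kg at day −1. Drug assayed by HPLC with diode-array detection. Noncompartmental analysis.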
# Staphylococcus aureus [12] = test: Antimicrobial activity against methicillin-susceptible Staphylococcus aureus Smith OC 4172 infected in SKH1 mouse assessed as log change in bacterial colony forming unit per gram of skin tissue at 100 mg/kg/day, sc (reference value: 1.6 deltalog CFU); format: functional; settings: route subcutaneous
# [13] = fT>MIC in Pseudomonas aeruginosa OC 4351 infected sc dosed SKH1 mouse administered in 24 hrs dosing interval; format: functional
# [14] = fT>MIC in Staphylococcus aureus OC 4172 infected sc dosed SKH1 mouse administered in 24 hrs dosing interval; format: functional; method in brief: as §3
# [15] = Protein binding in mouse plasma; format: ADME, cell-free; settings: read-out: PPB (converted)
# [16] = fT>MIC in Pseudomonas aeruginosa OC 4354 infected sc dosed SKH1 mouse administered in 24 hrs dosing interval; format: functional; method in brief: as §3
# Staphylococcus aureus [17] = test: Antimicrobial activity against methicillin-susceptible Staphylococcus aureus Smith OC 4172 infected in SKH1 mouse assessed as log change in bacterial colony forming unit per gram of skin tissue at 1.6 mg/kg/day, sc (reference value: 1.6 deltalog CFU); format: functional; settings: route subcutaneous
# Staphylococcus aureus [18] = test: Antimicrobial activity against methicillin-susceptible Staphylococcus aureus OC 4172 assessed as inhibition of growth by broth microdilution method; format: functional
# Plasma [19] = test: fCmax in immunocompetent SKH1 mouse plasma at 50 mg/kg, sc; format: ADME, organism-based; parameters: dose 50 mg/kg, route subcutaneous; settings: in vivo; method in brief: as §1
# [20] = fT>MIC in Staphylococcus aureus Smith OC 4172 infected sc dosed SKH1 mouse at 50 mg/kg, sc administered twice at 1 and 3 hrs after infection; format: functional; settings: route subcutaneous
# Staphylococcus aureus [21] = test: Antimicrobial activity against methicillin-susceptible Staphylococcus aureus Smith OC 4172 infected in SKH1 mouse assessed as log change in bacterial colony forming unit per gram of skin tissue at 6.2 mg/kg/day, sc (reference value: 1.6 deltalog CFU); format: functional; settings: route subcutaneous
# [22] = fT>MIC in Pseudomonas aeruginosa OC 4354 infected sc dosed SKH1 mouse at 50 mg/kg, sc administered twice at 1 and 3 hrs after infection; format: functional; settings: route subcutaneous
smiles,measurement,setting,value
Cc1nnc(SCC2=C(C(=O)O)N3C(=O)[C@@H](NC(=O)Cn4cnnn4)[C@H]3SC2)s1 [CEFAZOLIN],Tmax,[1],7.5 min
same,deltalog10CFU,Staphylococcus aureus [2],-1.3
same,fAUC,Plasma [3],565 µg·min/mL
same,fT>MIC,[4],0.3 h
same,MIC,Staphylococcus aureus [5],16 µg/mL
same,deltalog10CFU,Staphylococcus aureus [6],-1.2
same,deltalog10CFU,Staphylococcus aureus [7],-2
same,deltalog10CFU,Staphylococcus aureus [8],-0.3
same,fT>MIC,[9],1.5 h
same,deltalog10CFU,Staphylococcus aureus [10],0.6
same,fT>MIC,[11],1.3%
same,deltalog10CFU,Staphylococcus aureus [12],-1.7
same,fT>MIC,[13],6.4%
same,fT>MIC,[14],10.2%
same,fraction unbound,[15],0.19
same,fT>MIC,[16],3.3%
same,deltalog10CFU,Staphylococcus aureus [17],-0.6
same,MIC,Staphylococcus aureus [18],0.5 µg/mL
same,fCmax,Plasma [19],19 µg/mL
same,fT>MIC,[20],2.4 h
same,deltalog10CFU,Staphylococcus aureus [21],1.6
same,fT>MIC,[22],0.8 h
